Calls of active or inactive are those of the source. The calls are words filed in the database; no cut-off is given here.
Tests used:
[1] = target: Serine/threonine-protein kinase SIK2 (Homo sapiens) (UniProt Q9H0K1); test: Inhibition of human SIK2 (1 to 276 residues) using KKKVSRSGLYRSPSMPENLNRPR as substrate measured after 40 mins in presence of [gamma33P]ATP by scintillation counting method
How it was run: (§1)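 Kinase panel of 422 kinases screened by Eurofins KinaseProfiler at a single test-compound concentration of 10 µM.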

[2] = target: Protein polybromo-1 (Homo sapiens) (UniProt Q86U86); test: Binding affinity to human partial length PBRM1 bromodomain 2 (S178 to E291 residues) expressed in bacterial expression system at 1 uM by BROMOscan assay
How it was run: (§2)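 BROMOscan bromodomain cross-screen run by an outside service, compound at 1 µM against 32 recombinant bromodomains. Binding given as percent of control.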

Homo sapiens [3] = species: Homo sapiens; test: Inhibition of recombinant full-length human PKBalpha […] mutant at 10 uM using GRPRTSSFAEGKK as substrate measured after 40 mins in presence of [gamma33P]ATP by scintillation counting method
[4] = target: Ephrin type-A receptor 5 (Homo sapiens) (UniProt P54756); test: Inhibition of recombinant human EphA5 (655 to 956 residues) at 10 uM using poly(Glu, Tyr) 4:1 as substrate measured after 40 mins in presence of [gamma33P]ATP by scintillation counting method
[5] = target: Bromodomain adjacent to zinc finger domain protein 2A (Homo sapiens) (UniProt Q9UIF9); test: Binding affinity to human partial length BAZ2A (M1792 to L1905 residues) expressed in bacterial expression system at 1 uM by BROMOscan assay; how it was run: as §2
[6] = target: Cyclin-dependent kinase-like 3 (Homo sapiens) (UniProt Q8IVW4); test: Inhibition of recombinant human full-length CDKL3 (1 to 303 residues) at 10 uM using RRRFRPASPLRGP as substrate measured after 120 mins in presence of [gamma33P]ATP by scintillation counting method
Peregrin (Homo sapiens) = Peregrin (Homo sapiens) (UniProt P55201); test: Binding affinity to human partial length BRPF1 (E627 to G740 residues) expressed in bacterial expression system at 1 uM by BROMOscan assay; how it was run: as §2
[7] = target: Phosphatidylinositol 5-phosphate 4-kinase type-2 alpha (Homo sapiens) (UniProt P48426); test: Inhibition of recombinant full-length human PIP4K2alpha at 10 uM using phosphatidylinositol 5-phosphate as substrate measured after 40 mins by HTRF assay
[8] = tested on: Proto-oncogene tyrosine-protein kinase receptor Ret (Homo sapiens), P07949 [V804M]; test: Inhibition of human Ret V804M mutant (658 to end residues) using KKKVSRSGLYRSPSMPENLNRPR as substrate measured after 40 mins in presence of [gamma33P]ATP by scintillation counting method; how it was run: as §1
[9] = target: Insulin receptor (Homo sapiens) (UniProt P06213); test: Inhibition of recombinant human IR (1005 to 1310 residues) at 10 uM using KKSRGDYMTMQIG as substrate measured after 40 mins in presence of [gamma33P]ATP by scintillation counting method
[10] = target: Serine/threonine-protein kinase 3 (Homo sapiens) (UniProt Q13188); test: Inhibition of recombinant full-length human MST2 (2 to end residues) at 10 uM using myelin basic protein as substrate measured after 40 mins in presence of [gamma33P]ATP by scintillation counting method
Homo sapiens [11] = species: Homo sapiens; test: Inhibition of recombinant human MAPKAPK2 A399G mutant (46 to end residues) at 10 uM using KKLNRTLSVA as substrate measured after 40 mins in presence of [gamma33P]ATP by scintillation counting method
[12] = tested on: Hepatocyte growth factor receptor (Homo sapiens), P08581 [D1228N]; test: Inhibition of recombinant human MET A1209G/V1290L/D1246N mutant (974 to end residues) at 10 uM using KKKGQEEEYVFIE as substrate measured after 40 mins in presence of [gamma33P]ATP by scintillation counting method
[13] = target: Serine/threonine-protein kinase WNK1 (Homo sapiens) (UniProt Q9H4A3); test: Inhibition of human WNK1 (1 to 491 residues) using myelin basic protein as substrate measured after 120 mins in presence of [gamma33P]ATP by scintillation counting method
[14] = tested on: Receptor-type tyrosine-protein kinase FLT3 (Homo sapiens), P36888 [D835Y]; test: Inhibition of recombinant human Flt3 D835Y mutant (564 to end residues) at 10 uM using EAIYAAPFAKKK as substrate measured after 40 mins in presence of [gamma33P]ATP by scintillation counting method
Mus musculus = species: Mus musculus; test: Inhibition of recombinant full-length mouse PI3K p110alpha/p85alpha at 10 uM using phosphatidylinositol-4, 5-bisphosphate as substrate measured after 40 mins by HTRF assay
[15] = target: Histone acetyltransferase p300 (Homo sapiens) (UniProt Q09472); test: Binding affinity to human partial length EP300 (A1040 to G1161 residues) expressed in bacterial expression system at 1 uM by BROMOscan assay; how it was run: as §2
[16] = tested on: Angiopoietin-1 receptor (Homo sapiens), Q02763 [Q939H,Q940H]; test: Inhibition of human Tie2 Q939H/Q940H mutant (771 to end residues) using poly(Glu, Tyr) 4:1 as substrate measured after 40 mins in presence of [gamma33P]ATP by scintillation counting method
[17] = target: Mitogen-activated protein kinase 14 (Homo sapiens) (UniProt Q16539); test: Inhibition of recombinant full-length human SAPK2a at 10 uM using myelin basic protein as substrate measured after 40 mins in presence of [gamma33P]ATP by scintillation counting method
[18] = tested on: Epidermal growth factor receptor (Homo sapiens), P00533 [L861Q]; test: Inhibition of recombinant human EGFR L861Q mutant (696 to end residues) at 10 uM using poly(Glu, Tyr) 4:1 as substrate measured after 40 mins in presence of [gamma33P]ATP by scintillation counting method
Homo sapiens [19] = species: Homo sapiens; test: Inhibition of recombinant full-length human PI3K p120gamma R459Q mutant at 10 uM using phosphatidylinositol-4, 5-bisphosphate as substrate measured after 40 mins by fluorescence assay
[20] = target: Fibroblast growth factor receptor 4 (Homo sapiens) (UniProt P22455); test: Inhibition of recombinant human FGFR4 (442 to 755 residues) at 10 uM using poly(Glu, Tyr) 4:1 as substrate measured after 40 mins in presence of [gamma33P]ATP by scintillation counting method
Homo sapiens [21] = species: Homo sapiens; test: Inhibition of recombinant human BrSK2 S251I mutant (2 to end residues) at 10 uM using KKLNRTLSFAEPG as substrate measured after 40 mins in presence of [gamma33P]ATP by scintillation counting method

Chain of Serine/threonine-protein kinase SIK2 (Homo sapiens) (Q9H0K1 whole entry, looked up, the tested form may be a part): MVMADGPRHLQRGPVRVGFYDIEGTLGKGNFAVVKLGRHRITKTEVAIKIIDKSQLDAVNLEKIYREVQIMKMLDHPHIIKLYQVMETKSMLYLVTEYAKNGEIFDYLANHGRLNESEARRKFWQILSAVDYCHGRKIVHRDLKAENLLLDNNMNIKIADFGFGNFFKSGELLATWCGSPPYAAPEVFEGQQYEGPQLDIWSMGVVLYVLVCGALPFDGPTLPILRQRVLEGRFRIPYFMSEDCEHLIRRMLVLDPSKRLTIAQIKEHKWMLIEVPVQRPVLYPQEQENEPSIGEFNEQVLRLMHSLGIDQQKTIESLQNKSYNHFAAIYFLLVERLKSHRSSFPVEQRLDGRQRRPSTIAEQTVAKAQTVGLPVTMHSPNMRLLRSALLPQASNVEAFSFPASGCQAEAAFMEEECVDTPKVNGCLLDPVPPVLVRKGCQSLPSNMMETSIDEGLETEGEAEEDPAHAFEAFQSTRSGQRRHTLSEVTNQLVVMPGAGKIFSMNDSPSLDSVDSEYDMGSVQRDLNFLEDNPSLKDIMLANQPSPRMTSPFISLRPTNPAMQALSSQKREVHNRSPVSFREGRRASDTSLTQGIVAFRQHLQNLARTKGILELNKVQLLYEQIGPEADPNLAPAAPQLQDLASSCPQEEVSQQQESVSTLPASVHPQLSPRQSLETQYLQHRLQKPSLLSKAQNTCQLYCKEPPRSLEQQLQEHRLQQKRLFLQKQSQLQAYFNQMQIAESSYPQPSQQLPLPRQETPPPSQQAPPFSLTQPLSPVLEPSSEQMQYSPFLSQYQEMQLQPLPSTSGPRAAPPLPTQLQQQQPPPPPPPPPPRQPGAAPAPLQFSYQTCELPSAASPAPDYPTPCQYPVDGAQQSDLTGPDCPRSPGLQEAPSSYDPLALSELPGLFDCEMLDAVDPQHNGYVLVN
Chain of Serine/threonine-protein kinase 3 (Homo sapiens) (Q13188 whole entry): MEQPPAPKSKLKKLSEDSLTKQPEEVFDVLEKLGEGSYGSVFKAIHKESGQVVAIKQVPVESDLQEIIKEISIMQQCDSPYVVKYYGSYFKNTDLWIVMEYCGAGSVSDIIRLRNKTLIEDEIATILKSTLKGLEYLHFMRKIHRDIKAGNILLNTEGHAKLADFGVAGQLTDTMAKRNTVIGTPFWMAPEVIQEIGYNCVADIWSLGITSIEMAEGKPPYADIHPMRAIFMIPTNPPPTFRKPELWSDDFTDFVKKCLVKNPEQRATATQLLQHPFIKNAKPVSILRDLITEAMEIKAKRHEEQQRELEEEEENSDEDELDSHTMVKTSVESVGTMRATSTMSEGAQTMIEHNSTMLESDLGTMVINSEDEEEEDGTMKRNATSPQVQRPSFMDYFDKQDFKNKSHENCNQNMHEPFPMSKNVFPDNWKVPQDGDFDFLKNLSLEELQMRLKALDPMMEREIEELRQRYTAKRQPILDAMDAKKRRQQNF
Chain of Fibroblast growth factor receptor 4 (Homo sapiens) (P22455 22-802 limits assumed): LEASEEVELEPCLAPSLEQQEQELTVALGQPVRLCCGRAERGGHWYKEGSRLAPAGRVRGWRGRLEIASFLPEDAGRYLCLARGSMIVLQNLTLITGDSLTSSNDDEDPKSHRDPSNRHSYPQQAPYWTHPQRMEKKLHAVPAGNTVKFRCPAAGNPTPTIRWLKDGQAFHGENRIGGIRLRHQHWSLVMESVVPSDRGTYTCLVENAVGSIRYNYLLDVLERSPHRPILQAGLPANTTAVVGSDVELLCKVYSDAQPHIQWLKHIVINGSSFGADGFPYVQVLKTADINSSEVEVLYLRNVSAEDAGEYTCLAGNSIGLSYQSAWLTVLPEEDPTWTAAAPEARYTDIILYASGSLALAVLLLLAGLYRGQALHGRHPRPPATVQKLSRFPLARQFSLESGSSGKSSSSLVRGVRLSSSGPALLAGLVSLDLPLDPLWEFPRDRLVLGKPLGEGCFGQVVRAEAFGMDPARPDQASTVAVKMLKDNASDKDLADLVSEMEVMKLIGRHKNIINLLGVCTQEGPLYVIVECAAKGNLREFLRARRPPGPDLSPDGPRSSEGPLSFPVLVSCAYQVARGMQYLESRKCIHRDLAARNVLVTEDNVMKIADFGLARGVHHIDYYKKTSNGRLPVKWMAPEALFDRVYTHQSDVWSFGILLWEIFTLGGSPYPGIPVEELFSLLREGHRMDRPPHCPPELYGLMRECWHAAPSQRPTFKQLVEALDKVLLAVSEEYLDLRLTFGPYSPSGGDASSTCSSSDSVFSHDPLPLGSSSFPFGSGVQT
Chain of Peregrin (Homo sapiens) (P55201 whole entry, the tested form may be a part): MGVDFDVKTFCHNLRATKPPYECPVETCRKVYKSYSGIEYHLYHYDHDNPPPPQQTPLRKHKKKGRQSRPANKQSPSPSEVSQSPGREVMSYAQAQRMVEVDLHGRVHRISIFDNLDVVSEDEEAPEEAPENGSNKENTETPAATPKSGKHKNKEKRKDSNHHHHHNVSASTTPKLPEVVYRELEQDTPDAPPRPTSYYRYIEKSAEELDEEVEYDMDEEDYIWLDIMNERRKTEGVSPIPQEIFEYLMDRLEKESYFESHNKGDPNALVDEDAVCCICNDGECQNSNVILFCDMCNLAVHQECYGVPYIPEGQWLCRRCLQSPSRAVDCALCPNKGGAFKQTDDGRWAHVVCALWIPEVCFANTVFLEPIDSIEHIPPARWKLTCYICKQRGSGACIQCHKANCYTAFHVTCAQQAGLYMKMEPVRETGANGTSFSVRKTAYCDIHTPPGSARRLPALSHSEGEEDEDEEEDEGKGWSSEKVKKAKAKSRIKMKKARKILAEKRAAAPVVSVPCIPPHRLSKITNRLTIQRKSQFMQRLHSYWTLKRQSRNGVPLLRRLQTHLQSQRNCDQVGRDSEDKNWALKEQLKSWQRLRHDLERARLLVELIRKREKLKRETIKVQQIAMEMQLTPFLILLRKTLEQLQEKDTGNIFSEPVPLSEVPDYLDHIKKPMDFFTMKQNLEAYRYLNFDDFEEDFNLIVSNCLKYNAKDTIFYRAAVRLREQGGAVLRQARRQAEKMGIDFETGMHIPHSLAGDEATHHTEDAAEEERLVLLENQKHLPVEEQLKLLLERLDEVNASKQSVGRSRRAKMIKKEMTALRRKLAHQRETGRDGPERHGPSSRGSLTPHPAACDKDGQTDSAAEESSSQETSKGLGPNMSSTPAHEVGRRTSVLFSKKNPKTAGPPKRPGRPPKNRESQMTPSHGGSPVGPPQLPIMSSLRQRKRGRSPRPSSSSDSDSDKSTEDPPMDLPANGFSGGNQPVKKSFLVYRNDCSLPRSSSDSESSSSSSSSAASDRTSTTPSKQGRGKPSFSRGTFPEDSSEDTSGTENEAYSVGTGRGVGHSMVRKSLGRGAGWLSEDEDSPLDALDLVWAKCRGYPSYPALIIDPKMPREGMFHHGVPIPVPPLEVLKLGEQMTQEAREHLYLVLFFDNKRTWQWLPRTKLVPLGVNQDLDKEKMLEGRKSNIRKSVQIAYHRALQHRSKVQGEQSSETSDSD
Chain of Protein polybromo-1 (Homo sapiens) (Q86U86 whole entry, the tested form may be a part): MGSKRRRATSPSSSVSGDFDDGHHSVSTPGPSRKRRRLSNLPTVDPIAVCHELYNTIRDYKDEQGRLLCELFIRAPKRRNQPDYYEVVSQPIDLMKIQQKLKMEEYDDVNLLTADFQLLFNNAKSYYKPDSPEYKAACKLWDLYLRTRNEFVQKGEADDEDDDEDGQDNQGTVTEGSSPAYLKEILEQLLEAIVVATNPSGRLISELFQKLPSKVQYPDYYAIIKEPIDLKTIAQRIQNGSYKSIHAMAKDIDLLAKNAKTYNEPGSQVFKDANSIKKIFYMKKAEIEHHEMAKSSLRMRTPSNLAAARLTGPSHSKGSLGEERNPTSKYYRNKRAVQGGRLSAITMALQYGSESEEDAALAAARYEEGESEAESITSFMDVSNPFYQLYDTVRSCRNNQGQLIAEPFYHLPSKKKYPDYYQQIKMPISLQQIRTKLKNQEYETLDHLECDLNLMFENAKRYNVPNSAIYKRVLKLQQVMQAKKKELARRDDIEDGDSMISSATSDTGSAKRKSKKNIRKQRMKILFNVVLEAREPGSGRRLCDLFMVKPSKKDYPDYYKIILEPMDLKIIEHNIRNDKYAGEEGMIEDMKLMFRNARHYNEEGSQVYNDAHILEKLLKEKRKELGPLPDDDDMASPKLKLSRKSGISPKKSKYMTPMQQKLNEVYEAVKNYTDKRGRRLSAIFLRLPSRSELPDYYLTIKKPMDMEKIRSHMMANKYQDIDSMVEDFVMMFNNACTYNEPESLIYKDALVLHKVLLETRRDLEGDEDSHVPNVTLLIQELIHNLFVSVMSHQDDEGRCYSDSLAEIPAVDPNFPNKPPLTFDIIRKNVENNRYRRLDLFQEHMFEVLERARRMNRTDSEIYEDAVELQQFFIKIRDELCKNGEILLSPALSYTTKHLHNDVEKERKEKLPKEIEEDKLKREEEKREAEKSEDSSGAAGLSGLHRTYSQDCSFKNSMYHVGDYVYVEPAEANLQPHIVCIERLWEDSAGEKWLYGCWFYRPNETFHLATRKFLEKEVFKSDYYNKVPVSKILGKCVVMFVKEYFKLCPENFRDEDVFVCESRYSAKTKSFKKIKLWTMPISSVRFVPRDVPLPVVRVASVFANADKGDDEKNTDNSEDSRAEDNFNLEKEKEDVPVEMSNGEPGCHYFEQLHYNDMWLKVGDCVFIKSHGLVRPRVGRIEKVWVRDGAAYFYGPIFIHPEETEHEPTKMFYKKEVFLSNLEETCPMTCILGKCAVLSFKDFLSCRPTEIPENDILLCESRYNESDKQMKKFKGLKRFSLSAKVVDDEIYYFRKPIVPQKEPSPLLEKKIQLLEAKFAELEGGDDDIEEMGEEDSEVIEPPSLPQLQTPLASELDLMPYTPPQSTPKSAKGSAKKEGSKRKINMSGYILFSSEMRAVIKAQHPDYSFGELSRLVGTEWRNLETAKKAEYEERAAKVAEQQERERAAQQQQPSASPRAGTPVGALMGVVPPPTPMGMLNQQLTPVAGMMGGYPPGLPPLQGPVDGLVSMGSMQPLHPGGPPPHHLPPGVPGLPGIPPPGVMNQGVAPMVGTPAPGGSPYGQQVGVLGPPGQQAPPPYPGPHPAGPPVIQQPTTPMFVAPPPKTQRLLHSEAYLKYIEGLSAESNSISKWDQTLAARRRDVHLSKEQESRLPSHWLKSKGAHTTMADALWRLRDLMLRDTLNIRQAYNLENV

**Q.** Which inhibition [1] does the source give for `CN1C[C@H](Nc2nc3cc[nH]c3c(=O)n2C)C[C@H](c2ccc3c(c2)OCCO3)C1` here?
**A.** inactive

**Q.** What about the Activity [2] of the same compound?
**A.** inactive

**Q.** What about the inhibition (Homo sapiens [3]) of the same compound?
**A.** inactive

**Q.** What about the inhibition [4] of the same compound?
**A.** inactive

**Q.** And the Activity [5]?
**A.** Active

**Q.** What about the inhibition [6] of the same compound?
**A.** inactive

**Q.** And the Activity (Peregrin (Homo sapiens))?
**A.** Active

**Q.** And the inhibition [7]?
**A.** inactive

**Q.** What about the inhibition [8] of the same compound?
**A.** inactive

**Q.** What about the inhibition [9] of the same compound?
**A.** inactive

**Q.** And the inhibition [10]?
**A.** inactive

**Q.** And the inhibition (Homo sapiens [11])?
**A.** inactive

**Q.** And the inhibition [12]?
**A.** inactive

**Q.** And the inhibition [13]?
**A.** inactive

**Q.** What about the inhibition [14] of the same compound?
**A.** inactive

**Q.** And the inhibition (Mus musculus)?
**A.** inactive

**Q.** And the Activity [15]?
**A.** inactive

**Q.** What about the inhibition [16] of the same compound?
**A.** inactive

**Q.** And the inhibition [17]?
**A.** inactive

**Q.** And the inhibition [18]?
**A.** inactive

**Q.** What about the inhibition (Homo sapiens [19]) of the same compound?
**A.** inactive

**Q.** And the inhibition [20]?
**A.** inactive

**Q.** What about the inhibition (Homo sapiens [21]) of the same compound?
**A.** inactive
